Experimental data taken from ChEMBL document CHEMBL1121580, “Comparison of biological effects of N-alkylated congeners of beta-phenethylamine derived from 2-aminotetralin, 2-aminoindan, and 6-aminobenzocycloheptene” (1980).
The source made the active and inactive calls. The rule behind the calls is not given here.

How the values were obtained:
Canis familiaris [1] = experiment: Evaluated for inhibition of pressor response during carotid occlusion in dog at 0.5 mg/kg; IA = inactive; type: functional, organism-based; parameters: dose 0.5 mg/kg; details: Canis lupus familiaris
Rattus norvegicus [2] = species on record: Rattus norvegicus; experiment: Evaluated for induce circling behavior in the rat expressed as rotational behavior (turns/h); IA = inactive; type: functional, organism-based
In short: (§1)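 Used male Sprague-Dawley rats (200–300 g) with unilateral substantia nigra 6-hydroxydopamine lesions. A single 10 mg/kg sc dose was given to four rats at the start of a 1-h automatic recording. Turns/h were recorded with direction (ipsilateral or contralateral); a mean above 100 counted as substantial circling.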

Mus musculus [3] = species on record: Mus musculus; experiment: Evaluated for analgesic activity and increase in reaction time in mouse by hotplate assay; type: functional; parameters: unit not given beside the values
In short: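 Male Swiss-Webster mice (20–30 g) got 10 mg/kg ip 10 min before a single exposure to a 55 ± 0.5 °C hot plate. End point was jumping or paw licking. Ten mice per drug, plus 10 saline controls each test day; also run after naloxone 5 mg/kg ip pretreatment. Mean latency (s) ± SEM; grouped Student's t test vs control.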

Mus musculus [4] = species on record: Mus musculus; experiment: (§2) Evaluated for drug-induced inhibition of exploratory activity in mouse; type: functional
In short: (§3)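 Male Swiss-Webster mice (20–30 g) were acclimated for several days and tested in groups of three in an activity meter. Dosing was 10 mg/kg ip immediately before cage entry; controls got water on each test day. Counts from the 18 min starting at 6 min were summed as % reduction vs control. Three groups per compound; one-way ANOVA, Scheffé.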

Rattus norvegicus [5] = species on record: Rattus norvegicus; experiment: Evaluated for induce circling behavior in the rat expressed as rotational behavior (turns/h); type: functional; in short: as §1
Mus musculus [6] = species on record: Mus musculus; experiment: as §2; type: functional; parameters: concentration or dose not given beside the values; in short: as §3
Felis catus = species on record: Felis catus; experiment: Evaluated for inhibition of pressor response during central sciatic nerve stimulation in cat; type: functional
In short: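 In cats under pentobarbital sodium 30 mg/kg intrathoracic, left femoral arterial pressure was recorded. The central stump of the sectioned right sciatic nerve was stimulated at 4 Hz, 5 ms, supramaximal voltage for 30 s (pressor 30–60 mmHg). Compounds were given iv, followed 1 h, doses stepped by 0.48 log unit; at least six cats. Value is the calculated amount giving 50% pressor inhibition.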

Canis familiaris [7] = species on record: Canis familiaris; experiment: Evaluated for inhibition of pressor response during carotid occlusion in dog.; type: functional; details: Canis lupus familiaris
In short: (§4)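 Dogs (8–15 kg) under thiopental sodium 15 mg/kg iv, then barbital sodium 200 mg/kg. Pressor response to bilateral carotid occlusion was monitored at least 1 h per dose. Doses changed by 0.48 log interval once responses returned to control. At least five dogs per compound; value is the calculated amount giving 50% inhibition of the pressor response.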

Canis familiaris [8] = species on record: Canis familiaris; experiment: Evaluated for inhibition of pressor response during carotid occlusion in dog; IA = inactive; type: functional, organism-based; details: Canis lupus familiaris; in short: as §4
Canis familiaris [9] = species on record: Canis familiaris; experiment: Evaluated for inhibition of pressor response during carotid occlusion in dog; type: functional; details: Canis lupus familiaris; in short: as §4
Canis familiaris [10] = species on record: Canis familiaris; experiment: Evaluated for inhibition of pressor response during carotid occlusion in dog at 0.5; IA = inactive; type: functional, organism-based; details: Canis lupus familiaris

| SMILES | Activity (Mus musculus [3]) | Activity (Rattus norvegicus [5]) [turns hr-1] | Reduction (Mus musculus [6]) [%] | also measured |
| --- | --- | --- | --- | --- |
| CC(C)NC1CCCc2ccccc2C1 (configuration not stated) |  |  |  | ED50 (Canis familiaris [1]): inactive |
| CCCN(CCC)C1CCCc2ccccc2C1 (configuration not stated) |  |  |  | Activity (Rattus norvegicus [2]): inactive |
| CNC1CCc2ccccc2C1.Cl (configuration not stated) | 16 | 263 |  | Reduction (Mus musculus [4]): 70.2% |
| CCN(CC)C1Cc2ccccc2C1.Cl | 33.9 | 304 | 50.6 | ED50 (Felis catus): 1.14 µmol/kg |
| CN(C)C1Cc2ccccc2C1.Cl |  | 23 |  |  |
| Cl.NC1CCc2ccccc2C1 (configuration not stated) | 25.6 | 104 | 55.1 |  |
| CCNC1CCc2ccccc2C1.Cl (configuration not stated) | 29.6 | 508 | 76.4 | ED50 (Canis familiaris [7]): 0.52 µmol/kg; ED50 (Felis catus): 2.3 µmol/kg |
| CN(C)C1CCc2ccccc2C1.Cl (configuration not stated) | 24.2 | 53 | 88.1 | ED50 (Canis familiaris [8]): inactive; ED50 (Felis catus): 0.16 µmol/kg |
| CCNC1Cc2ccccc2C1.Cl | 22.1 | 17 | 73.6 |  |
| NC1CCCc2ccccc2C1 (configuration not stated) |  |  |  | Activity (Rattus norvegicus [2]): inactive |
| CC(C)N(C)C1Cc2ccccc2C1.Cl | 29.4 | 15 | 64 |  |
| CCN(CC)C1CCc2ccccc2C1.Cl (configuration not stated) | 33.5 | 501 | 73.4 | ED50 (Felis catus): 0.35 µmol/kg |
| CCCCN(CCCC)C1Cc2ccccc2C1.Cl | 11.7 | 2 | 8.4 |  |
| CCCNC1Cc2ccccc2C1.Cl | 15 | 6 | 21.9 |  |
| CC(C)N(C)C1CCc2ccccc2C1.Cl (configuration not stated) | 20.6 | 16 | 79.7 |  |
| CCCN(CCC)C1Cc2ccccc2C1.Cl | 22 | 289 | 64 | ED50 (Felis catus): 0.25 µmol/kg |
| CCCNC1CCc2ccccc2C1.Cl (configuration not stated) | 18.9 | 804 | 79 | ED50 (Canis familiaris [9]): 3.38 µmol/kg; ED50 (Felis catus): 0.9 µmol/kg |
| CN(C)C1CCCc2ccccc2C1 (configuration not stated) |  |  |  | ED50 (Canis familiaris [10]): inactive |
| CNC1Cc2ccccc2C1.Cl | 28.6 | 6 | 80.3 |  |
| CCCN(CCC)C1CCc2ccccc2C1.Cl (configuration not stated) | 29.2 | 734 | 76.5 | ED50 (Canis familiaris [9]): 0.22 µmol/kg; ED50 (Felis catus): 0.09 µmol/kg |
| Cl.NC1Cc2ccccc2C1 | 35.8 | 27 | 76 |  |
| CC(C)NC1Cc2ccccc2C1.Cl | 17.8 | 25 | 2.8 |  |
| CC(C)NC1CCc2ccccc2C1.Cl (configuration not stated) | 27 |  |  |  |
| CCCCNC1CCc2ccccc2C1.Cl (configuration not stated) | 17.6 | 7 |  | Reduction (Mus musculus [4]): 20.7% |
| Br.CCCCN(CCCC)C1CCc2ccccc2C1 (configuration not stated) | 12 | 4 | 0.8 |  |
| CCCCNC1Cc2ccccc2C1.Cl | 17.7 | 3 | 7.1 |  |
